Laboratory results from ChEMBL document CHEMBL2062449, “Eco-friendly synthesis and biological evaluation of substituted pyrano[2,3-c]pyrazoles” (Bioorg Med Chem Lett, 2012).
pIC50: −log10 of the molar value. In brackets after ≈: the same amount, converted by molar mass.

Key:
Staphylococcus aureus [1] = assay: Antibacterial activity against Staphylococcus aureus at […] after 24 hrs by agar diffusion method; type: functional
How it was run: (§1)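 Single-concentration antibacterial screen at 100 μg/50 μL per test against the standard bacterial strains.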

Bacillus subtilis [2] = assay: Antibacterial activity against Bacillus subtilis at […] after 24 hrs by agar diffusion method; type: functional; how it was run: as §1
Escherichia coli [3] = assay: Antibacterial activity against Escherichia coli at […] after 24 hrs by agar diffusion method; type: functional; how it was run: as §1
Pseudomonas aeruginosa [4] = assay: Antibacterial activity against Pseudomonas aeruginosa at 100 ug/[…] after 24 hrs by agar diffusion method; type: functional; how it was run: as §1
Staphylococcus aureus [5] = assay: Antibacterial activity against Staphylococcus aureus after 18 to 24 hrs by broth microdilution method; type: functional
Bacillus subtilis [6] = assay: Antibacterial activity against Bacillus subtilis after 18 to 24 hrs by broth microdilution method; type: functional
Escherichia coli [7] = assay: Antibacterial activity against Escherichia coli after 18 to 24 hrs by broth microdilution method; type: functional
Pseudomonas aeruginosa [8] = assay: Antibacterial activity against Pseudomonas aeruginosa after 18 to 24 hrs by broth microdilution method; type: functional
MCF7 [9] = assay: Cytotoxicity against estrogen receptor-positive human MCF7 cells assessed as inhibition of cell proliferation at 1 ug/ml after 24 hrs by MTT assay; type: functional; details: MCF7, 24 h
How it was run: (§2)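 MTT assay on MCF-7 human breast cancer cells, Taxol as reference; percentage inhibition of cell proliferation read at graded concentrations from 0.1 to 50 μg/mL (typically five or six levels per compound); IC50 in μg/mL derived from the inhibition series.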

MCF7 [10] = assay: Cytotoxicity against estrogen receptor-positive human MCF7 cells assessed as inhibition of cell proliferation at 5 ug/ml after 24 hrs by MTT assay; type: functional; details: MCF7, 24 h; how it was run: as §2
MCF7 [11] = assay: Cytotoxicity against estrogen receptor-positive human MCF7 cells assessed as inhibition of cell proliferation at 10 ug/ml after 24 hrs by MTT assay; type: functional; details: MCF7, 24 h; how it was run: as §2
MCF7 [12] = assay: Cytotoxicity against estrogen receptor-positive human MCF7 cells assessed as inhibition of cell proliferation at 25 ug/ml after 24 hrs by MTT assay; type: functional; details: MCF7, 24 h; how it was run: as §2
MCF7 [13] = assay: Cytotoxicity against estrogen receptor-positive human MCF7 cells assessed as inhibition of cell proliferation at 50 ug/ml after 24 hrs by MTT assay; type: functional; details: MCF7, 24 h; how it was run: as §2
MCF7 [14] = assay: Cytotoxicity against estrogen receptor-positive human MCF7 cells assessed as inhibition of cell proliferation after 24 hrs by MTT assay; type: functional, cell-based; details: for IC50: Homo sapiens, MCF7, 24 h, read-out: IC50; how it was run: as §2
Rattus norvegicus [15] = assay: Antiinflammatory activity in Wistar rat assessed as protection against carrageenan-induced paw edema at 100 mg/kg, po administered 1 hr before carrageenan challenge measured after 30 mins; type: functional
Rattus norvegicus [16] = assay: Antiinflammatory activity in Wistar rat assessed as protection against carrageenan-induced paw edema at 100 mg/kg, po administered 1 hr before carrageenan challenge measured after 1 hr; type: functional
Rattus norvegicus [17] = assay: Antiinflammatory activity in Wistar rat assessed as protection against carrageenan-induced paw edema at 100 mg/kg, po administered 1 hr before carrageenan challenge measured after 2 hrs; type: functional
Rattus norvegicus [18] = assay: Antiinflammatory activity in Wistar rat assessed as protection against carrageenan-induced paw edema at 100 mg/kg, po administered 1 hr before carrageenan challenge measured after 3 hrs; type: functional
Rattus norvegicus [19] = assay: Antiinflammatory activity in Wistar rat assessed as protection against carrageenan-induced paw edema at 100 mg/kg, po administered 1 hr before carrageenan challenge measured after 4 hrs; type: functional

SMILES | inhibition zone (IZ) (Staphylococcus aureus [1]) [mm] | inhibition zone (IZ) (Bacillus subtilis [2]) [mm] | inhibition zone (IZ) (Escherichia coli [3]) [mm] | inhibition zone (IZ) (Pseudomonas aeruginosa [4]) [mm] | MIC (Staphylococcus aureus [5]) [µg/mL] | MIC (Bacillus subtilis [6]) [µg/mL] | MIC (Escherichia coli [7]) [µg/mL] | MIC (Pseudomonas aeruginosa [8]) [µg/mL] | inhibition at 1 µg/mL (MCF7 [9]) [%] | inhibition at 5 µg/mL (MCF7 [10]) [%] | inhibition at 10 µg/mL (MCF7 [11]) [%] | inhibition at 25 µg/mL (MCF7 [12]) [%] | inhibition at 50 µg/mL (MCF7 [13]) [%] | IC50 (MCF7 [14]) [µg/mL] | Activity (Rattus norvegicus [15]) [%] | Activity (Rattus norvegicus [16]) [%] | Activity (Rattus norvegicus [17]) [%] | Activity (Rattus norvegicus [18]) [%] | Activity (Rattus norvegicus [19]) [%] | pIC50 (MCF7 [14]; mcf7)
Cc1nn(-c2ccccc2)c2c1C(c1cccc(Oc3nc(Cl)c(Cl)cc3Cl)c1)C(C#N)=C(N)O2 (stereo not drawn) | 16 | 15 | 14 | 16 | 6.25 (≈ 11.9 µM) | 6.25 (≈ 11.9 µM) | 12.5 (≈ 23.8 µM) | 6.25 (≈ 11.9 µM) |  |  |  |  |  |  |  |  |  |  |  | 
Cc1[nH]nc2c1C(c1cccnc1)C(C#N)=C(N)O2 (stereo not drawn) |  |  |  |  |  |  |  |  | 0.41 | 10.1 | 16.3 | 25.2 | 75 | 35.4 |  |  |  |  |  | 
Cc1[nH]nc2c1C(c1c(F)c(F)c(F)c(F)c1F)C(C#N)=C(N)O2 (stereo not drawn) | 18 | 15 | 14 | 15 | 3.12 (≈ 9.13 µM) | 3.12 (≈ 9.13 µM) | 1.56 (≈ 4.56 µM) | 1.56 (≈ 4.56 µM) | 1.1 | 6.96 | 16.2 | 45.1 | 65.6 | 45.5 |  |  |  |  |  | 
Cc1nn(-c2ccccc2)c2c1C1(C(=O)Nc3ccccc31)C(C#N)=C(N)O2 (stereo not drawn) | 14 | 19 | 21 | 15 | 3.12 (≈ 8.46 µM) | 3.12 (≈ 8.46 µM) | 3.12 (≈ 8.46 µM) | 6.25 (≈ 16.9 µM) | 19.3 | 26.6 | 40.3 | 64.6 | 86.5 | 16.8 | 23.5 | 25 | 46.5 | 68.8 | 47.2 | 
Cc1[nH]nc2c1C1(C(=O)Nc3ccccc31)C(C#N)=C(N)O2 (stereo not drawn) | 13 | 11 | 12 | 10 |  |  |  |  | -1.26 | -3.16 | 0.51 | -5.9 | -4.93 |  | 23.5 | 36.1 | 54.7 | 69.8 | 51.6 | 
Cc1[nH]nc2c1C(c1ccc(O)cc1)C(C#N)=C(N)O2 (stereo not drawn) | 13 |  | 15 | 15 |  |  |  |  |  |  |  |  |  |  |  |  |  |  |  | 
O=C(O)c1cn(C2CC2)c2cc(N3CCNCC3)c(F)cc2c1=O [CIPROFLOXACIN] |  |  |  |  | 1.56 (≈ 4.71 µM) | 1.56 (≈ 4.71 µM) |  | 1.56 (≈ 4.71 µM) |  |  |  |  |  |  |  |  |  |  |  | 
CC(=O)O[C@H]1C(=O)[C@@]2(C)[C@H]([C@H](OC(=O)c3ccccc3)[C@]3(O)C[C@H](OC(=O)[C@H](O)[C@@H](NC(=O)c4ccccc4)c4ccccc4)C(C)=C1C3(C)C)[C@]1(OC(C)=O)CO[C@@H]1C[C@@H]2O [PACLITAXEL] |  |  |  |  |  |  |  |  |  |  |  |  |  |  |  |  |  |  |  | 7.82
Cc1[nH]nc2c1C(c1ccc(C3C(C#N)=C(N)Oc4n[nH]c(C)c43)cc1)C(C#N)=C(N)O2 (stereo not drawn) |  |  |  |  |  |  |  |  | 11.4 | 23.4 | 24.4 | 24.8 | 26.7 |  |  |  |  |  |  | 
Cc1nn(-c2ccccc2)c2c1C(c1ccc(O)cc1)C(C#N)=C(N)O2 (stereo not drawn) | 15 | 17 | 16 | 15 | 6.25 (≈ 18.1 µM) | 6.25 (≈ 18.1 µM) | 12.5 (≈ 36.3 µM) | 3.12 (≈ 9.07 µM) | 2.1 | 5.96 | 22.9 | 30.8 | 50.2 | 47.5 | 11.7 | 30.5 | 43.8 | 56.9 | 50.5 | 
Cc1nn(-c2ccccc2)c2c1C(c1ccccc1)C(C#N)=C(N)O2 (stereo not drawn) | 6 | 8 | 14 | 9 |  |  |  |  | 1.67 | 22.4 | 26.9 | 55.5 | 84.1 | 25.8 | 11.7 | 27.7 | 42.4 | 53.7 | 48.3 | 
Cc1[nH]nc2c1C1(C(C#N)=C(N)O2)c2ccccc2-c2ccccc21 | 10 | 10 | 10 | 17 |  |  |  |  |  |  |  |  |  |  |  |  |  |  |  | 
Cc1nn(-c2ccccc2)c2c1C(c1cccc(Oc3ccccc3)c1)C(C#N)=C(N)O2 (stereo not drawn) | 15 |  | 18 |  | 3.12 (≈ 7.43 µM) | 6.25 (≈ 14.9 µM) | 6.25 (≈ 14.9 µM) | 3.12 (≈ 7.43 µM) |  |  |  |  |  |  |  |  |  |  |  | 
Cc1ccc(C2C(C#N)=C(N)Oc3[nH]nc(C)c32)cc1 (stereo not drawn) | 10 | 10 |  | 15 |  |  |  |  |  |  |  |  |  |  |  |  |  |  |  | 
COc1ccc(C2C(C#N)=C(N)Oc3c2c(C)nn3-c2ccccc2)cc1 (stereo not drawn) | 5 | 4 | 10 | 6 |  |  |  |  | 0.76 | 4.19 | 8.99 | 11.6 | 30 |  | 11.7 | 25 | 39.7 | 52.6 | 45 | 
Cc1nn(-c2ccccc2)c2c1C(c1ccc([N+](=O)[O-])cc1)C(C#N)=C(N)O2 (stereo not drawn) | 8 | 7 | 15 | 8 |  |  |  |  | 2.04 | 12.5 | 30.8 | 85.5 | 96.4 | 15.1 |  |  |  |  |  | 
Cc1nn(-c2ccccc2)c2c1C1(C(C#N)=C(N)O2)c2ccccc2-c2ccccc21 | 12 | 11 | 13 | 16 |  |  |  |  |  |  |  |  |  |  | 23.5 | 30.5 | 45.2 | 65.5 | 56.6 | 
CC(C)Cc1ccc(C(C)C(=O)O)cc1 (stereo not drawn) [IBUPROFEN] |  |  |  |  |  |  |  |  |  |  |  |  |  |  | 38 | 41.6 | 52.7 | 72.3 | 64.4 | 
